Common to all, as to assay type: functional
The subject of test [1] is Rattus norvegicus. As to the kind of experiment: Liver uptake after 2 hr was determined in female Fischer rats after [125I]-labeled compound complexed with bovine serum albumin was injected intravenously. Put shortly:
(§1)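 Female Fischer 344 rats (fed ad libitum) under ether anaesthesia received the ¹²⁵I fatty acid in a lateral tail vein. Dose was ~3.8–4.8 μCi per rat (sp act ~125–240 mCi/mmol), given in 0.5 mL 6% bovine albumin (final ethanol 10%) after filtration. Four rats per time point were used. Tissue radioactivity is % injected dose/g, mean with range, calculated against standards of the injected solution.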

Test [2] has as its system Rattus norvegicus. As to the kind of experiment: Liver uptake after 3 day was determined in female Fischer rats after [125I]-labeled compound complexed with bovine serum albumin was injected intravenously. An outline of the steps:
as §1

In test [3] the test system is Rattus norvegicus. As to the kind of experiment: Kidney uptake after 60 min was determined in female Fischer rats after [125I]-labeled compound complexed with bovine serum albumin was injected intravenously. Put shortly:
as §1

Test [4] concerns Rattus norvegicus. As to the kind of experiment: Lungs uptake after 1 day was determined in female Fischer rats after [125I]-labeled compound complexed with bovine serum albumin was injected intravenously. An outline of the steps:
as §1

The test system of test [5] is Rattus norvegicus. As to the kind of experiment: Lungs uptake after 4 hr was determined in female Fischer rats after [125I]-labeled compound complexed with bovine serum albumin was injected intravenously. An outline of the steps:
as §1

In test [6] the test system is Rattus norvegicus. As to the kind of experiment: Thyroid uptake after 30 min was determined in female Fischer rats after [125I]-labeled compound complexed with bovine serum albumin was injected intravenously. An outline of the steps:
(§2)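 Female Fischer 344 rats with free access to food and water. The 125I-labelled fatty acid (~3.8–4.8 μCi; sp act. ~125–240 mCi/mmol) was complexed with 6% bovine serum albumin (10% final ethanol), filtered, and 0.5 mL was injected via a lateral tail vein under ether anaesthesia. Four rats per time point. Values are mean % injected dose/g, calculated against injectate standards. Thyroid weight was taken as 7.5 mg/100 g body weight.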

Test [7] concerns Rattus norvegicus. As to the kind of experiment: Thyroid uptake after 3 days was determined in female Fischer rats after [125I]-labeled compound complexed with bovine serum albumin was injected intravenously. An outline of the steps: as §2
Test [8] concerns Rattus norvegicus. As to the kind of experiment: Kidney uptake after 1 day was determined in female Fischer rats after [125I]-labeled compound complexed with bovine serum albumin was injected intravenously. Put shortly: as §1
In test [9] the test system is Rattus norvegicus. As to the kind of experiment: Kidney uptake after 2 hr was determined in female Fischer rats after [125I]-labeled compound complexed with bovine serum albumin was injected intravenously. An outline of the steps:
as §1

Test [10] concerns Rattus norvegicus. As to the kind of experiment: Kidney uptake after 30 min was determined in female Fischer rats after [125I]-labeled compound complexed with bovine serum albumin was injected intravenously. Put shortly: as §1
Test [11] concerns Rattus norvegicus. As to the kind of experiment: Kidney uptake after 3 days was determined in female Fischer rats after [125I]-labeled compound complexed with bovine serum albumin was injected intravenously. Put shortly: as §1
Test [12] deals with Rattus norvegicus. As to the kind of experiment: Kidney uptake after 4 hr was determined in female Fischer rats after [125I]-labeled compound complexed with bovine serum albumin was injected intravenously. An outline of the steps:
as §1

The subject of test [13] is Rattus norvegicus. As to the kind of experiment: Kidney uptake after 5 min was determined in female Fischer rats after [125I]-labeled compound complexed with bovine serum albumin was injected intravenously. Put shortly:
as §1

Test [14] deals with Rattus norvegicus. As to the kind of experiment: Blood uptake after 4 hr was determined in female Fischer rats after [125I]-labeled compound complexed with bovine serum albumin was injected intravenously. Put shortly: as §1
Test [15] relates to Rattus norvegicus. As to the kind of experiment: Heart uptake after 3 day was determined in female Fischer rats after [125I]-labeled compound complexed with bovine serum albumin was injected intravenously. Put shortly: as §1
The nature of test [16]: Ratio of heart to blood uptake after 30 min was determined in female Fischer rats after [125I]-labeled compound complexed with bovine serum albumin was injected intravenously. An outline of the steps: (§3)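 Female Fischer 344 rats (food and water ad libitum) given the 125I-labelled fatty acid in 6% bovine albumin with 10% final ethanol, filtered, 0.5 mL into a lateral tail vein under ether anaesthesia. Four rats per time point. Tissue activity expressed as % injected dose/g against assayed injectate standards. Mean heart/tissue ratios were calculated from mean %ID/g values.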

Test [17] in a line: Ratio of heart to blood uptake after 5 min was determined in female Fischer rats after [125I]-labeled compound complexed with bovine serum albumin was injected intravenously. Put shortly:
as §3

A short description of test [18]: Ratio of heart to liver uptake after 5 min was determined in female Fischer rats after [125I]-labeled compound complexed with bovine serum albumin was injected intravenously. An outline of the steps:
as §3

The nature of test [19]: Ratio of heart to liver uptake after 240 min was determined in female Fischer rats after [125I]-labeled compound complexed with bovine serum albumin was injected intravenously. An outline of the steps:
as §3

Test [20] in a line: Ratio of heart to lungs uptake after 30 min was determined in female Fischer rats after [125I]-labeled compound complexed with bovine serum albumin was injected intravenously. An outline of the steps: as §3
In test [21] the test system is Rattus norvegicus. As to the kind of experiment: Blood uptake after 3 day was determined in female Fischer rats after [125I]-labeled compound complexed with bovine serum albumin was injected intravenously. Put shortly:
as §1

Test [22] has as its system Rattus norvegicus. As to the kind of experiment: Kidneys uptake after 4 hr was determined in female Fischer rats after [125I]-labeled compound complexed with bovine serum albumin was injected intravenously. An outline of the steps: as §1
For test [23], the system named is Rattus norvegicus. As to the kind of experiment: Kidneys uptake after 5 min was determined in female Fischer rats after [125I]-labeled compound complexed with bovine serum albumin was injected intravenously. Put shortly:
as §1

Test [24] relates to Rattus norvegicus. As to the kind of experiment: Kidneys uptake after 60 min was determined in female Fischer rats after [125I]-labeled compound complexed with bovine serum albumin was injected intravenously. Put shortly:
as §1

Test [25] relates to Rattus norvegicus. As to the kind of experiment: Liver uptake after 3 days was determined in female Fischer rats after [125I]-labeled compound complexed with bovine serum albumin was injected intravenously. An outline of the steps:
as §1

In test [26] the test system is Rattus norvegicus. As to the kind of experiment: Kidneys uptake after 1 day was determined in female Fischer rats after [125I]-labeled compound complexed with bovine serum albumin was injected intravenously. Put shortly:
as §1

Test [27] has as its system Rattus norvegicus. As to the kind of experiment: Kidneys uptake after 2 hr was determined in female Fischer rats after [125I]-labeled compound complexed with bovine serum albumin was injected intravenously. An outline of the steps: as §1
The test system of test [28] is Rattus norvegicus. As to the kind of experiment: Kidneys uptake after 30 min was determined in female Fischer rats after [125I]-labeled compound complexed with bovine serum albumin was injected intravenously. An outline of the steps: as §1
Test [29] relates to Rattus norvegicus. As to the kind of experiment: Kidneys uptake after 3 days was determined in female Fischer rats after [125I]-labeled compound complexed with bovine serum albumin was injected intravenously. Put shortly:
as §1

Test [30] relates to Rattus norvegicus. As to the kind of experiment: Blood uptake after 3 days was determined in female Fischer rats after [125I]-labeled compound complexed with bovine serum albumin was injected intravenously. Put shortly: as §1
Test [31] deals with Rattus norvegicus. As to the kind of experiment: Heart uptake after 3 days was determined in female Fischer rats after [125I]-labeled compound complexed with bovine serum albumin was injected intravenously. Put shortly: as §1

With `O=C(O)CCCCCCC[Te]CCCCCCC/C=C/I`, the Injected dose/g in the test on Rattus norvegicus [1] is on record as 4.66%; with Rattus norvegicus [2], 0.64%; in the test with Rattus norvegicus [3], 1.52%; with Rattus norvegicus [4], 0.55%; in the test with Rattus norvegicus [5] it was 1.21%; in the test on Rattus norvegicus [6], 15%. The Injected dose/g was 267% with Rattus norvegicus [7]; 0.59% in the test with Rattus norvegicus [8]; 1.27% in the test on Rattus norvegicus [9]; 1.38% in the test with Rattus norvegicus [10]; 0.22% in the test with Rattus norvegicus [11]; 1.19% with Rattus norvegicus [12]. In addition, the Injected dose/g is 1.58% in the test with Rattus norvegicus [13], 0.53% with Rattus norvegicus [14], 0.28% in the test on Rattus norvegicus [15] and 0.21% with Rattus norvegicus [21]. The Ratio was determined as 8 in test [16]; 21 in test [17]; 0.75 in test [18]; 0.93 in test [19]; 2.5 in test [20].
`O=C(O)CCCCCCCCC[Te]CCCCC/C=C/I`: the Injected dose/g with Rattus norvegicus [22] is 1.42%; in the test with Rattus norvegicus [23], 2.22%; with Rattus norvegicus [24], 1.92%; in the test on Rattus norvegicus [1] it was 3.47%; in the test with Rattus norvegicus [25] it was 0.19%; with Rattus norvegicus [26], 0.62%. In addition, the Injected dose/g in the test with Rattus norvegicus [27] came out at 1.51%; in the test with Rattus norvegicus [28] it was 1.85%; in the test with Rattus norvegicus [29] it was 0.21%; in the test with Rattus norvegicus [4], 0.76%; in the test with Rattus norvegicus [5] it was 1.59%; with Rattus norvegicus [6], 29%. For the same molecule, the Injected dose/g in the test on Rattus norvegicus [7] came out at 227%; in the test on Rattus norvegicus [30], 0.34%; in the test with Rattus norvegicus [14], 1.03%; in the test on Rattus norvegicus [31], 0.34%. The Ratio in [16] is reported as 5; in test [17], 7; in test [18], 0.37; in [19], 0.97; in [20], 1.6.

(Values after ChEMBL document CHEMBL1122777, “Effect of tellurium position on the myocardial uptake of radioiodinated 18-iodotellura-17-octadecenoic acid analogues” (1984).)
